Measurements reported in article PMC8942385 (Medicinal chemistry research : an international journal for …, 2021).
Entries after “also recorded” stand apart in the source; their conditions may differ. Read-outs that look alike come from different tables or passages of the source.

Experiments:
5-HT2BR = 5-HT2BR (Homo sapiens, UniProt P41595); test: PDSP radioligand binding, 5-HT2BR; settings: [3H]LSD
Procedure, shortened: (§1)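 Radioligand competition binding run by NIMH-PDSP. Radioligands: [3H]8-OH-DPAT (5-HT1AR), [3H]Ketanserin (5-HT2AR), [3H]LSD (5-HT2BR), [3H]SCH23390 (D1R, D5R), [3H]N-Methylspiperone (D2R, D3R, D4R). […] Ki given as mean ± SEM of at least 3 independent assays, each in triplicate.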

5-HT7R [1] = molecular target: T1, 5-HT7R (Homo sapiens, UniProt P34969); test: PDSP radioligand binding, 5-HT7R
T1 sequence (P34969 whole entry): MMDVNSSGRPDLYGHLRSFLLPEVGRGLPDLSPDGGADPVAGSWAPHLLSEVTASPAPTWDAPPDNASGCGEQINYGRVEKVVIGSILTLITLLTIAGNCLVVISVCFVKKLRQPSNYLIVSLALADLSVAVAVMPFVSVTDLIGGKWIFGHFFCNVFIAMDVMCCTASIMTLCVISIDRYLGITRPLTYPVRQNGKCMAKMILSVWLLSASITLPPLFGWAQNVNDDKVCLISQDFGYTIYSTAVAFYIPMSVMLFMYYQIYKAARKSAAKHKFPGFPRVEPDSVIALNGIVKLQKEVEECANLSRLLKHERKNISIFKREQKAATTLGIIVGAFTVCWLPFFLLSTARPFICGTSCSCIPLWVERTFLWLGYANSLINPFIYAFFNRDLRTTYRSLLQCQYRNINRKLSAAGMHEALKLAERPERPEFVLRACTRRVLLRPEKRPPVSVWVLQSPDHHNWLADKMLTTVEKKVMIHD

NET = NET (Homo sapiens, UniProt P23975); test: PDSP radioligand binding, NET; settings: for Binding, NET: inhibition threshold class: [3H]Nisoxetine, 10 μM concentration
Sequence of NET (P23975 whole entry): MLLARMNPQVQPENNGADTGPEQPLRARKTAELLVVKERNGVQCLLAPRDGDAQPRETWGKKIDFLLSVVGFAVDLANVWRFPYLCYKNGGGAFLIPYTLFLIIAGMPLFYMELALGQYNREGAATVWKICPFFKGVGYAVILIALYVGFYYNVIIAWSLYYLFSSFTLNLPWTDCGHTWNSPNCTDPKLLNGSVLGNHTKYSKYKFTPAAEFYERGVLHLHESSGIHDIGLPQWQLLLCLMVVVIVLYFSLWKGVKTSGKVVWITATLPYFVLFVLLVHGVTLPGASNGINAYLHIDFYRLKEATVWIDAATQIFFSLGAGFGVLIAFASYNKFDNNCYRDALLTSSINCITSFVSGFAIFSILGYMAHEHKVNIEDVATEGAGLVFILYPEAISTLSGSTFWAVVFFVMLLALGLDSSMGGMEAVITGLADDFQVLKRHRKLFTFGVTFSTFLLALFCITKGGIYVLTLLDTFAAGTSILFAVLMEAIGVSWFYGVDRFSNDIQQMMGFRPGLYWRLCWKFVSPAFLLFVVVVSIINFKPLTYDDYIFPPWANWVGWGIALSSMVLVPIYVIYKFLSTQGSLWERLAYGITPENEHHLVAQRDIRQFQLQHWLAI

D5R = D5R (Homo sapiens, UniProt P21918); test: PDSP radioligand binding, D5; settings: for inhibition at 10 µM: read-out: Binding, D5: inhibition threshold class
Sequence of D5R (P21918 whole entry): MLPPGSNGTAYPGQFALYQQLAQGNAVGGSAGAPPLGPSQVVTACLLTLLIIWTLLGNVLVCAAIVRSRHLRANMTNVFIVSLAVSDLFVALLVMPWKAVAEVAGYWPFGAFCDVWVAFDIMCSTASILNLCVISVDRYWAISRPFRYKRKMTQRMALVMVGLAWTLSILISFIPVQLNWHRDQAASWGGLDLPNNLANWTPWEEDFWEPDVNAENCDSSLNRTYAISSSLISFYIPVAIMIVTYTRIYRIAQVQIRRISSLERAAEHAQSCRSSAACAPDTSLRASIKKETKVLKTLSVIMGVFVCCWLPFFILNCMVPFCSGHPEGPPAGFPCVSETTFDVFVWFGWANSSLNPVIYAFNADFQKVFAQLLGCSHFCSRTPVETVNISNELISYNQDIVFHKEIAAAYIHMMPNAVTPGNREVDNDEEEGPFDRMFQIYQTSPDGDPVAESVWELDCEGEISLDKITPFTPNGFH
Procedure, shortened: as §1

5-HT2AR = 5-HT2AR (Homo sapiens, UniProt P28223); test: PDSP radioligand binding, 5-HT2AR; settings: [3H]Ketanserin
Sequence of 5-HT2AR (P28223 whole entry): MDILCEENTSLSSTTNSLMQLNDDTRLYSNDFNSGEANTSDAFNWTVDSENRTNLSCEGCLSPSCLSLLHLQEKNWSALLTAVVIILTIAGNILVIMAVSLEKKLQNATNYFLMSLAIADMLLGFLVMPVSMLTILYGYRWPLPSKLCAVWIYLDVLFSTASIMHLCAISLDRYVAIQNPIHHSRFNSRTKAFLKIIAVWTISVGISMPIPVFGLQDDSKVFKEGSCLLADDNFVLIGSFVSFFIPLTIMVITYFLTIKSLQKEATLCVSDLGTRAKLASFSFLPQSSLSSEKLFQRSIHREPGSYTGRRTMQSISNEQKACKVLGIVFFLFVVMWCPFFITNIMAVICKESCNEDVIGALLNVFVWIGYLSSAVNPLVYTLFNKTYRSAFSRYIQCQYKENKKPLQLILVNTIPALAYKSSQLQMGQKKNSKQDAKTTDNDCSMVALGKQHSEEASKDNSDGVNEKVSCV
Procedure, shortened: as §1

D1R = D1R (Homo sapiens, UniProt P21728); test: PDSP radioligand binding, D1; settings: for inhibition at 10 µM: read-out: Binding, D1: inhibition threshold class
Sequence of D1R (P21728 whole entry): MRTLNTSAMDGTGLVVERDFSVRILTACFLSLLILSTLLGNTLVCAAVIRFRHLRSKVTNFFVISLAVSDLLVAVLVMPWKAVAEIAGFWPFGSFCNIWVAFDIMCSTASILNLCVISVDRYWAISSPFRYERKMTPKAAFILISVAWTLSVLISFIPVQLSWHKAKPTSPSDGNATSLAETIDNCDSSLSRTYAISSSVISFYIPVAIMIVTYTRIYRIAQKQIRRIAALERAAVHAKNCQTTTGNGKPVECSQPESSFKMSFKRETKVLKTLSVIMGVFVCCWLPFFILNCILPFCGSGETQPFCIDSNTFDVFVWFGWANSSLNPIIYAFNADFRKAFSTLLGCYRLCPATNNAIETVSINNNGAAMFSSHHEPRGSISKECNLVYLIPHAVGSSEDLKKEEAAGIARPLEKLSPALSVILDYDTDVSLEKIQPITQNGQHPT
Procedure, shortened: as §1

D4R = molecular target: T2, D4R (Homo sapiens, UniProt P21917); test: PDSP radioligand binding, D4
T2 sequence (P21917 1-419): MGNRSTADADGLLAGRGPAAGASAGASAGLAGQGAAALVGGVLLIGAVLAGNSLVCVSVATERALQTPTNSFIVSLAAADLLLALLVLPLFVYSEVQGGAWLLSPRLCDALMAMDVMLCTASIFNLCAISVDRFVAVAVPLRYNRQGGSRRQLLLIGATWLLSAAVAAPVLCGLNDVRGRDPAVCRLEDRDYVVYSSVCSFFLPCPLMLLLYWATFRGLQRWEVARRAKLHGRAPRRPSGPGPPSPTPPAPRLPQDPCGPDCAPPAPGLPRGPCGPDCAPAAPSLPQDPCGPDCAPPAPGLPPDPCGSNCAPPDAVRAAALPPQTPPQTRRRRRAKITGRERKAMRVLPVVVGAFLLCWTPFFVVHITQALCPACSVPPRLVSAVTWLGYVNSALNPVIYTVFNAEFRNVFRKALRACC
Procedure, shortened: as §1

SERT [2] = molecular target: T3, SERT (Homo sapiens, UniProt P31645); test: PDSP radioligand binding, SERT; settings: for Binding, SERT: inhibition threshold class: [3H]Citalopram, 10 μM concentration
T3 sequence (P31645 whole entry, species assumed): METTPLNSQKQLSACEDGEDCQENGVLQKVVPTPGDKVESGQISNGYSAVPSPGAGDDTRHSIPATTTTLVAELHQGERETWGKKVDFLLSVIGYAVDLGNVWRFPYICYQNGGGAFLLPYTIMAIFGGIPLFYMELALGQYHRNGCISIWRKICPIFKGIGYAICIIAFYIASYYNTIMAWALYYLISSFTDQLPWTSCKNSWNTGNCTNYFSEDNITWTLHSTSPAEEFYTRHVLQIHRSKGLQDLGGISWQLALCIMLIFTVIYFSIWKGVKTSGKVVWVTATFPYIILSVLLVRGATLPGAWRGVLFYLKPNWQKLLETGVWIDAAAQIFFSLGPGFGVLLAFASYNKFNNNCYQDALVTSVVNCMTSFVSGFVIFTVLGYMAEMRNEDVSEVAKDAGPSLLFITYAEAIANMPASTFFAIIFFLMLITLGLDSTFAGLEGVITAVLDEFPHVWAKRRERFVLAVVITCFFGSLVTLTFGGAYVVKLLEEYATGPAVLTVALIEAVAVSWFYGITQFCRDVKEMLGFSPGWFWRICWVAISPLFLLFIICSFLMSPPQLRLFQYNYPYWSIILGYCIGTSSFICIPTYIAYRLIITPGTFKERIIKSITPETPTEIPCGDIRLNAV

DAT = DAT (Homo sapiens, UniProt Q01959); test: PDSP radioligand binding, DAT; settings: for Binding, DAT: inhibition threshold class: [3H]WIN35428, 10 μM concentration
Sequence of DAT (Q01959 whole entry, species assumed): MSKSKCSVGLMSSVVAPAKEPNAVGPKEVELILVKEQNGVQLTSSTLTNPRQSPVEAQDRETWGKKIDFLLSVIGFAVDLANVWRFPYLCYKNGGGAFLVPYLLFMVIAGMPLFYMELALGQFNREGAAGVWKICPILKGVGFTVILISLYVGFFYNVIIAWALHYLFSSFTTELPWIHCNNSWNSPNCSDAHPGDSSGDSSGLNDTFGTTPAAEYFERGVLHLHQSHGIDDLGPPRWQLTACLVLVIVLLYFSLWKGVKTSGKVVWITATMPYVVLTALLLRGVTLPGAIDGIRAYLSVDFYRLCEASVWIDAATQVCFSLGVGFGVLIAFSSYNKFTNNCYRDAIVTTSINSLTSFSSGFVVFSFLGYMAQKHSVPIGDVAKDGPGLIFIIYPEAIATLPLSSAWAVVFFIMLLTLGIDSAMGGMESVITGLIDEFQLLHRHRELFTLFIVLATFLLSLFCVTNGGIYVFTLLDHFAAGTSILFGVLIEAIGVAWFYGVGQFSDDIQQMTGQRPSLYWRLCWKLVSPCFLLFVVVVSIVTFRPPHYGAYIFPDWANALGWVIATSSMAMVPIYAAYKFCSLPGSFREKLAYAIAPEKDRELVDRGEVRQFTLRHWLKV

5-HT2CR = molecular target: T4, 5-HT2CR (Homo sapiens, UniProt P28335); test: PDSP radioligand binding, 5-HT2CR
T4 sequence (P28335 33-458): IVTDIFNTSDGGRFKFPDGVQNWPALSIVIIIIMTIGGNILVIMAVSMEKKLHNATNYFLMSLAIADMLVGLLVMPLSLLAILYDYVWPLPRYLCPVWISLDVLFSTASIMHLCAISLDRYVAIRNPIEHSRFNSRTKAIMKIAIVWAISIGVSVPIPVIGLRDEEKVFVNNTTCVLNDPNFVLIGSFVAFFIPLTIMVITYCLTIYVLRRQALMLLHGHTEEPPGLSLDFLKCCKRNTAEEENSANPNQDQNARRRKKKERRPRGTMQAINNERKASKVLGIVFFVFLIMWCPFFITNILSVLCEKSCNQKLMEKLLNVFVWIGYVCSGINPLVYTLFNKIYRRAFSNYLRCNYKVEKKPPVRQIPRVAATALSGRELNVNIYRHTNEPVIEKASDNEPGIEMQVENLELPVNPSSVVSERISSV

5-HT1AR [3] = molecular target: T5, 5-HT1AR (Homo sapiens, UniProt P08908); test: PDSP radioligand binding, 5-HT1AR; settings: [3H]8-OH-DPAT
T5 sequence (P08908 1-422): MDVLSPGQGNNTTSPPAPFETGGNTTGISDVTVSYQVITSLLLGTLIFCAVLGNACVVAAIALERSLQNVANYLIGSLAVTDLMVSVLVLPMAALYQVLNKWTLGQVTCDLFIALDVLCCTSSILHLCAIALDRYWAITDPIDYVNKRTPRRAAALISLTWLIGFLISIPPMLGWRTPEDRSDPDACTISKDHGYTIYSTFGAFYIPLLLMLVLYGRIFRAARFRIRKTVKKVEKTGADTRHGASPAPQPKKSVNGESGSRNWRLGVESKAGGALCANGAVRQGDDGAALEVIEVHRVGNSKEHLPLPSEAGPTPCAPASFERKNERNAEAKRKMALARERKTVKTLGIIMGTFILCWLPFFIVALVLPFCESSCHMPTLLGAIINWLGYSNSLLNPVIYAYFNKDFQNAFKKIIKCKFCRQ
Procedure, shortened: as §1

D3R = D3R (Homo sapiens, UniProt P35462); test: PDSP radioligand binding, D3; settings: for Ki: Binding affinity constant Ki, D3, [3H]N-Methylspiperone
Sequence of D3R (P35462 whole entry): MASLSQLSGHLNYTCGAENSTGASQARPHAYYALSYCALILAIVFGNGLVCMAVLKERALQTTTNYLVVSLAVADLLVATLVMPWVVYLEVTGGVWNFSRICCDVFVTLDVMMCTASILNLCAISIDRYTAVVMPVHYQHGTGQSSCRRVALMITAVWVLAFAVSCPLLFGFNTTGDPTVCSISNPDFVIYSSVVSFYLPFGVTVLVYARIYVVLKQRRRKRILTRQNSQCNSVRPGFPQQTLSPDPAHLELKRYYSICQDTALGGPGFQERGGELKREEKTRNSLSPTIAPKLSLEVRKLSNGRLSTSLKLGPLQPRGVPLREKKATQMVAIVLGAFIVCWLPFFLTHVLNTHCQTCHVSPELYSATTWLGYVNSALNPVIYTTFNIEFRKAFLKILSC
Procedure, shortened: as §1

D2R = D2R (Homo sapiens, UniProt P14416); test: PDSP radioligand binding, D2
Procedure, shortened: as §1

h5-HT7A [4] = molecular target: T6, h5-HT7A (Homo sapiens, UniProt P34969); test: HEK-5-HT7A / cAMP functional assay; type: cell-based; settings: agonist mode
T6 sequence (P34969 1-445 isoform P34969-2): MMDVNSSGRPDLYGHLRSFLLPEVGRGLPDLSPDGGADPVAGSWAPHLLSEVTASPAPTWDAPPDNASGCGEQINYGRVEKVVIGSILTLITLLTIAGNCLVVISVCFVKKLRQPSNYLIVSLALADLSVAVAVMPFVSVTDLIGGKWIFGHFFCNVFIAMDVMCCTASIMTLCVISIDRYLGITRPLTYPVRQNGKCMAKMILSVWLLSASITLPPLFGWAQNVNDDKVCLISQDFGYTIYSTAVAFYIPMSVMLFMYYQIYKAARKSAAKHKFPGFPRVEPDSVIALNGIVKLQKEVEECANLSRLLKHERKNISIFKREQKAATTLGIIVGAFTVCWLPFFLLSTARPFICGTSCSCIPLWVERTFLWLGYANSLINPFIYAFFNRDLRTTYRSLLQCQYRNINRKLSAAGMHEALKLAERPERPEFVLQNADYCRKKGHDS

5-HT7R [5] = molecular target: T1, 5-HT7R; test: GPCR Tango assay, β-arrestin recruitment; type: cell-based
SERT [6] = molecular target: T3, SERT; settings: 10 μM concentration; cited from earlier work
[7] = Configurational stability of separated enantiomers; type: physicochemical; settings: after chiral HPLC separation
5-HT1AR [8] = molecular target: T5, 5-HT1AR; settings: read-out: Binding affinity constant Ki, 5-HT1AR; cited from earlier work
5-HT7R [9] = molecular target: T1, 5-HT7R; settings: read-out: Binding affinity constant Ki, 5-HT7R; Table 1; cited from earlier work
h5-HT7A [10] = molecular target: T6, h5-HT7A; settings: cited from earlier work
5-HT7R [11] = molecular target: T1, 5-HT7R; settings: cited from earlier work
[12] = Binding affinity constant Ki, 5-HT1AR
[13] = mean ± SEM, min 3 assays in triplicate
[14] = [3H]SCH23390, 10 μM concentration

SMILES: CC1(CCN2CCc3ccccc3C2)Cc2cc(Cl)ccc2C1=O (stereo not drawn) [Compound 2, 5-chloro-2-(2-(3,4-dihydroisoquinolin-2(1H)-yl)ethyl)-2-methyl-2,3-dihydro-1H-inden-1-one]
- Ki (5-HT2BR; Binding affinity constant Ki, 5-HT2BR): 174 nM
- Fold higher affinity at the 5-HT7R than clozapine (5-HT7R [1]): 2 fold
- Fold lower affinity at the 5-HT7R than AS 19 (5-HT7R [1]): about 4 fold
- Ki (5-HT7R [1]): 2.24 nM
- inhibition at 10 µM (NET; read-out: Binding, NET: inhibition threshold class): < 50%
- inhibition at 10 µM (D5R): < 50%
- Ki (5-HT2AR; Binding affinity constant Ki, 5-HT2AR): 904 nM
- inhibition at 10 µM (D1R): < 50%
- Ki (D4R; Binding affinity constant Ki, D4, [3H]N-Methylspiperone): 1220 nM
- inhibition at 10 µM (SERT [2]; read-out: Binding, SERT: inhibition threshold class): < 50%
- inhibition at 10 µM (DAT; read-out: Binding, DAT: inhibition threshold class): < 50%
- Ki (5-HT2CR; Binding affinity constant Ki, 5-HT2CR, [3H]Mesulergine): 1740 nM
- Ki (5-HT1AR [3]; [12]): 1720 nM
- Ki (D3R): 185 nM
- Ki (D2R): 1230 nM

SMILES: CCOC(=O)C1(CCN2CCc3ccccc3C2)Cc2cc(Cl)ccc2C1=O (stereo not drawn) [Compound 3, ethyl 5-chloro-2-(2-(3,4-dihydroisoquinolin-2(1H)-yl)ethyl)-1-oxo-2,3-dihydro-1H-indene-2-carboxylate]
- Ki (5-HT7R [1]): 3.39 nM
- Binding, NET: inhibition threshold class (NET): MT (Missed threshold of 50% inhibition at 10 μM concentration)
- inhibition at 10 µM (D5R): < 50%
- inhibition at 10 µM (D1R): < 50%
- inhibition at 10 µM (D4R; read-out: Binding, D4: inhibition threshold class): < 50%
- Binding, SERT: inhibition threshold class (SERT [2]): MT (Missed threshold of 50% inhibition at 10 μM concentration)
- Binding, DAT: inhibition threshold class (DAT): MT (Missed threshold of 50% inhibition at 10 μM concentration)
- Ki (5-HT2CR): 885 nM
- Ki (5-HT1AR [3]; [12]): 52 nM
- Ki (D3R): 134 nM
- Ki (D2R): 747 nM

SMILES: NCCc1c[nH]c2ccc(O)cc12 [Compound 5-HT, Serotonin, reference compound]
- cAMP Hill (h5-HT7A [4]): 1.0±0.1
- β-arrestin Hill (5-HT7R [5]; agonist mode, Tango): 3.4±0.4

SMILES: O=C1c2ccc(Cl)cc2CC1CCN1CCc2ccccc2C1 (stereo not drawn) [Compound 1c, 5-chloro-2-(2-(3,4-dihydroisoquinolin-2(1H)-yl)ethyl)-2,3-dihydro-1H-inden-1-one]
- Binding, SERT: inhibition threshold class (SERT [6]): MT (Missed threshold of 50% inhibition at 10 μM concentration)
- Racemization of separated enantiomers [7]: racemizes readily; also recorded: quickly reverted to the racemic mixture in a matter of hours

SMILES: Cc1nn(C)c(C)c1-c1cccc2c1CC[C@H](N(C)C)C2 [AS-19]
- Ki (5-HT1AR [8]): 89.7 nM
- Ki (5-HT7R [9]): 0.6 nM

SMILES: Clc1ccc(-c2n[nH]c3c2CCNCC3)cc1 [Compound 7, 3-(4-chlorophenyl)-1,4,5,6,7,8-hexahydropyrazolo[3,4-d]azepine]
- cAMP Emax % (h5-HT7A [10]): 94.7%
- cAMP pEC50 (h5-HT7A [10]): 5.1±0.1
- EC50 (h5-HT7A [10]; read-out: cAMP EC50): 7790 nM
- Ki (5-HT1AR [8]): > 10000 nM
- β-arrestin Emax % (5-HT7R [11]): 62.7%
- β-arrestin pEC50 (5-HT7R [11]): 6.8±0.2

SMILES: CC1(CCN2CCc3ccccc3C2)Cc2cc(Cl)ccc2C1=O (single isomer, unassigned; (-)) [Compound 2a, (−)-5-chloro-2-(2-(3,4-dihydroisoquinolin-2(1H)-yl)ethyl)-2-methyl-2,3-dihydro-1H-inden-1-one]
- cAMP Hill (h5-HT7A [4]): 1.3± 0.2
- cAMP pEC50 (h5-HT7A [4]): 6.9±0.3
- cAMP Emax % (h5-HT7A [4]; normalized to maximal serotonin effect): 82.8 ± 2.6%
- EC50 (h5-HT7A [4]; read-out: cAMP EC50): 126 nM
- β-arrestin Emax % (5-HT7R [5]; agonist mode, Tango): 78.7 ± 5.7%
- β-arrestin Hill (5-HT7R [5]; agonist mode, Tango): 1.2 ± 0.1
- β-arrestin pEC50 (5-HT7R [5]; agonist mode, Tango): 8.4 ± 0.1
- EC50 (5-HT7R [5]; read-out: β-arrestin EC50, agonist mode, Tango): 3.98 nM
- Times higher activity than 5-HT in the β-arrestin pathway (5-HT7R [5]; relative to 5-HT): over 31 times
- Binding affinity constant pKi ± SEM, 5-HT2BR (5-HT2BR; [13]): 6.48 ± 0.04
- Ki (5-HT2BR; read-out: Binding affinity constant Ki, 5-HT2BR): 329 nM
- Selectivity for 5-HT7R over 5-HT1AR (5-HT7R [1]): ~72 fold
- Binding affinity constant pKi ± SEM, 5-HT7R (5-HT7R [1]; Table 1, [3H]LSD, mean ± SEM, min 3 assays in triplicate): 8.94 ± 0.06
- 5-HT7 Receptor Binding pKi (5-HT7R [1]; Table 3): 8.7 ± 0.1
- Ki (5-HT7R [1]; read-out: 5-HT7 Receptor Binding Ki, Table 3): 2.4 nM
- Ki (5-HT7R [1]; read-out: Binding affinity constant Ki, 5-HT7R, Table 1, [3H]LSD): 1.2 nM
- Binding, NET: inhibition threshold class (NET): MT (Missed threshold of 50% inhibition at 10 μM concentration)
- Binding, D5: inhibition threshold class (D5R; [14]): MT (Missed threshold of 50% inhibition at 10 μM concentration)
- Binding affinity constant pKi ± SEM, 5-HT2AR (5-HT2AR; [13]): 6.08 ± 0.06
- Ki (5-HT2AR; read-out: Binding affinity constant Ki, 5-HT2AR): 834 nM
- Racemization of separated enantiomers [7]: No racemization
- Binding, D1: inhibition threshold class (D1R; [14]): MT (Missed threshold of 50% inhibition at 10 μM concentration)
- Binding affinity constant pKi ± SEM, D4 (D4R; [3H]N-Methylspiperone, mean ± SEM, min 3 assays in triplicate): 6.34 ± 0.07
- Ki (D4R; read-out: Binding affinity constant Ki, D4, [3H]N-Methylspiperone): 457 nM
- Binding, SERT: inhibition threshold class (SERT [2]): MT (Missed threshold of 50% inhibition at 10 μM concentration)
- Binding, DAT: inhibition threshold class (DAT): MT (Missed threshold of 50% inhibition at 10 μM concentration)
- Binding, 5-HT2CR: inhibition threshold class (5-HT2CR; 10 μM concentration): MT (Missed threshold of 50% inhibition at 10 μM concentration)
- Binding affinity constant pKi ± SEM, 5-HT1AR (5-HT1AR [3]; [13]): 7.06±0.07
- Ki (5-HT1AR [3]; read-out: Binding affinity constant Ki, 5-HT1AR): 86.3 nM
- Binding, D3: inhibition threshold class (D3R; 10 μM concentration): MT (Missed threshold of 50% inhibition at 10 μM concentration)
- Binding, D2: inhibition threshold class (D2R; 10 μM concentration): MT (Missed threshold of 50% inhibition at 10 μM concentration)
